Screening data: PubChem, Johns Hopkins Ion Channel Center
An excerpt weighted towards active compounds, which were near 2.3% of everything screened.
TRPC4 block: inhibitors of mouse TRPC4 channel | Q9QUQ5 | HEK293 TRPC4beta/mu-opioid, DAMGO-evoked Fluo4 calcium flux; active compounds read low | B-score at 10 µM | actives 0.39% (n = 300,000) | AID 2247;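 active = B-score over 3 SD under the library average, no early fluorescence shift, positive overall ratio signal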
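Assay system: TRPC4beta/mu-opioid receptor HEK293 cell line; compound dosing: single concentration per test compound; detection: Fluo4 Ca2+ flux fluorescence; evaluation: per-well B score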
TRPC4 PAM: allosteric potentiators of mouse TRPC4 channel; HEK293 TRPC4beta/mu-opioid, DAMGO EC20, Fluo-4 Ca2+ flux; active compounds read high; B-score at 10 µM; actives 0.42% (n = 310,000); AID 2227;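 active = B-score of calcium response area above 5 SD of library B-scores, with initial fluorescence ratio within 5 SD of library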
TRPC6 inhibitor: inhibitors of mouse TRPC6 channel | B-score at 10 µM | AID 2553 | actives 1.1% (n = 310,000) | Q61143 | HEK293-TRPC6, membrane potential dye, ACh-evoked depolarization; active compounds read low;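 active = B-score under library mean minus 3 SD, initial fluorescence not abnormally high, positive integrated signal ratio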;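 also: B-score derived from integrated fluorescence ratio over the kinetic read; more negative B-score means stronger inhibition of depolarization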
Target sequence (Q61143 whole entry, looked up): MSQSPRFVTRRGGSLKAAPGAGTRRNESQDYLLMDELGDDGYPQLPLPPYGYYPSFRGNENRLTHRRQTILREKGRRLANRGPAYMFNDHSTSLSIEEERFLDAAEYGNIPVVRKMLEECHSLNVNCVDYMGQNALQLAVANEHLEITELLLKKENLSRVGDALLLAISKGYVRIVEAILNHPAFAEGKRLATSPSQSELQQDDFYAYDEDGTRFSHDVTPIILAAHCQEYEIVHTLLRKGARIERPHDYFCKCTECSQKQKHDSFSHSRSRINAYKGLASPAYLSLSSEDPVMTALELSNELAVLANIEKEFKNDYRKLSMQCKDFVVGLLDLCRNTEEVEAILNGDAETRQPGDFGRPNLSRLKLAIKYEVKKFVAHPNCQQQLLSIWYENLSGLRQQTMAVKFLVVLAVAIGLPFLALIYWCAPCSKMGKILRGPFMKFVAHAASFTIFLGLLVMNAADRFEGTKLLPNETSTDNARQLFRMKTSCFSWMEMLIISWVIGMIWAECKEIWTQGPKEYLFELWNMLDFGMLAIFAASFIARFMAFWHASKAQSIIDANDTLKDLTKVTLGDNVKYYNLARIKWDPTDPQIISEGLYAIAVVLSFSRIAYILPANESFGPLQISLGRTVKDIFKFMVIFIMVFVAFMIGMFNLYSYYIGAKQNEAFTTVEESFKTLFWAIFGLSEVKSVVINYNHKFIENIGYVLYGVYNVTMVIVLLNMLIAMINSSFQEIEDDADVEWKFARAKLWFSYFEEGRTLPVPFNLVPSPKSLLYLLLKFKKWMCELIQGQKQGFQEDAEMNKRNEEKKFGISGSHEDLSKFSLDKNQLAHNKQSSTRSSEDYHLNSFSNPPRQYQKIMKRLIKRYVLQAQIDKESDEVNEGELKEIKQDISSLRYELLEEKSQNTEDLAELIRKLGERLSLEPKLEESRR
TRPC4 agonist: opens the mouse TRPC4 cation channel | Q9QUQ5 | HEK293 TRPC4beta/mu-opioid, Fluo4 calcium fluorescence; active compounds read high | B-score at 10 µM | actives 0.49% (n = 310,000) | AID 2237;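 active = B-score above 5 SD of library B-scores, and initial fluorescence ratio not above library mean plus 5 SD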;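 also: positive B-score marks a calcium rise read as TRPC4 activation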
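System – HEK293 cells stably co-expressing mouse TRPC4beta and mu-opioid receptor · Signal – Fluo4 calcium-sensitive dye fluorescence, kinetic, 1 Hz baseline · Benchmarks – buffer (low) and maximal DAMGO (high) · Read-out – B score of integrated fluorescence ratio per well · Incubation – dye loading 45 min room temperature, 110 s kinetic read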
TRPC6 act: mouse TRPC6 channel activation. Q61143. HEK293-TRPC6 membrane potential dye fluorescence; active compounds read high. B-score at 10 µM. actives 0.13% (n = 310,000);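 active = B-score of the integrated fluorescence ratio above library mean plus 3 SD, and starting fluorescence ratio within library mean plus 5 SD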;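 also: higher score means more depolarization so channel activation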
TRPC4 spec 2: second check of whether TRPC6 inhibitors also affect mouse TRPC4; shares compounds with TRPC6 inhibitor; HEK293 TRPC4/MOR, membrane potential dye fluorescence; channel activated by saturating DAMGO dose; inhibition, % at 10 µM; actives 42% (n = 920);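 active = compounds whose fluorescence signal differed from control wells by over 3 SD, either direction, in both duplicate plates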
TRPC4 spec: mouse TRPC4 off-target activity of TRPC6 inhibitors | shares compounds with TRPC6 inhibitor | HEK293 TRPC4/mu-opioid, membrane potential fluorescence | activity change, negative = inhibition, % at 10 µM | actives 61% (n = 920) | AID 2777;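 active = rise or fall in signal beyond 3 SD of buffer-only wells in both replicate plates, either sign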;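 also: integrated kinetic ratio of fluorescence range over baseline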
HEK293 MPD ctr 2-1: second counter-screen for TRPC6 inhibitors: parental HEK293 cells. shares compounds with TRPC6 inhibitor. actives 31% (n = 920). signal change vs control, % at 10 µM. parental HEK293 membrane potential dye fluorescence; maximal acetylcholine challenge after compound addition;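 active = membrane potential signal moving either way by over 3 SD of the maximum-effect control, in both duplicate plates, meaning non-specific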
HEK293 MPD ctr-1: checks TRPC6 inhibitor effects in parental HEK293 cells | shares compounds with TRPC6 inhibitor | parental HEK293 membrane potential dye fluorescence | membrane potential signal change, % at 10 µM | actives 60% (n = 920);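 active = membrane potential signal shifting up or down by more than 3 SD of buffer-only wells, on both duplicate plates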
HEK293 MPD ctr-2: checks TRPC6 modulator effects in parental HEK293 cells; shares compounds with TRPC6 inhibitor; membrane potential dye fluorescence; membrane potential signal change, % at 10 µM; actives 51% (n = 2,400); AID 488924;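 active = membrane potential signal moves up or down beyond 5 SD from buffer-only wells, on both duplicate plates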
HEK293 MPD ctr 2-2: second counter-screen for TRPC6 modulators: effect in parental HEK293 cells; membrane potential dye fluorescence; after compound, maximal acetylcholine stimulation; inhibition, % at 10 µM; actives 14% (n = 2,400); shares compounds with TRPC6 inhibitor;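 active = membrane potential signal drops by more than 5 SD from the mean control signal, in both duplicate plates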
TRPC4/MOR mod: selectivity of TRPC6 modulators against mouse TRPC4; actives 69% (n = 2,400); percent change from control (negative = decrease, positive = increase), % at 10 µM; AID 488927; HEK293 TRPC4/mu-opioid, membrane potential fluorescence; shares compounds with TRPC6 inhibitor;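 active = membrane potential signal moved up or down beyond 5 SD of buffer control wells, in both duplicate plates, actives on both sides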
TRPC4/MOR inh 2: second check of whether TRPC6 modulators also affect mouse TRPC4. shares compounds with TRPC6 inhibitor. HEK293 TRPC4/mu-opioid, membrane potential dye fluorescence; stimulated with maximal-effect DAMGO. inhibition, % at 10 µM. actives 55% (n = 2,400);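 active = drop in membrane potential signal beyond 5 SD of the control wells in both duplicate plates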;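 also: TRPC4 counter screen for TRPC6 hits run under conditions tuned for TRPC6 not TRPC4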
TRPC6 inh conf: confirmation of mouse TRPC6 inhibitors | inhibition, % at 10 µM | HEK293-TRPC6, membrane potential dye, ACh-evoked depolarization | AID 488960 | shares compounds with TRPC6 inhibitor | actives 43% (n = 3,300);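 active = fluorescence ratio falls more than 5 SD below the full-stimulation control mean, in both duplicate runs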;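 also: integrated fluorescence ratio of peak minus minimum over baseline after agonist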
TRPC6 act conf: confirmation of mouse TRPC6 activators | shares compounds with TRPC6 inhibitor | HEK293-TRPC6 membrane potential dye fluorescence, FDSS | activation, % at 10 µM | actives 11% (n = 2,800) | AID 488961;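 active = ratio signal rise beyond 5 SD above unstimulated control wells' mean, seen in both duplicate runs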
Numbers stand for hits; i = inactive; nt = no result given; + = active, no number.

SMILES | TRPC4 block | TRPC4 PAM | TRPC6 inhibitor | TRPC4 agonist | TRPC6 act | HEK293 MPD ctr-2 | HEK293 MPD ctr 2-2 | TRPC4/MOR mod | TRPC4/MOR inh 2 | TRPC6 inh conf | TRPC6 act conf | others
Cc1cc(NCc2ccccn2)nc2ccccc12 | i | i | -8.9 | i | i | nt | nt | nt | nt | 95% | i | TRPC4 spec 2=49%;TRPC4 spec=-20%;HEK293 MPD ctr 2-1=i;HEK293 MPD ctr-1=-292%
CN(C)CCCn1c(=O)n(Cc2ccco2)c(=O)c2c3c(sc21)CCCCC3 | i | i | i | i | i | nt | nt | nt | nt | nt | nt
C[C@@H]1CN(C(=O)c2nc3ccc(Cl)cn3c2CNCC[C@@H]2C[C@@H]3C=C[C@H]2C3)C[C@H](C)O1 | i | i | i | i | i | nt | nt | nt | nt | nt | nt
O=c1cc(C(F)(F)F)[nH]c2ccc(C(F)(F)F)cc12 | i | i | -7 | i | i | nt | nt | nt | nt | 105% | nt | TRPC4 spec 2=i;TRPC4 spec=15%;HEK293 MPD ctr 2-1=i;HEK293 MPD ctr-1=11%
Fc1cccc(Cc2noc(CN3CCCN(C4Cc5ccccc5C4)CC3)n2)c1 | i | i | -5.1 | i | i | 202% | i | 28% | 70% | 46% | nt
Cc1cc(CNCc2cn(C)nc2-c2ccc(Oc3ccccc3)cc2)on1 | i | i | i | i | i | nt | nt | nt | nt | nt | nt
CC1Cc2cc(S(=O)(=O)NCCC(=O)N(C)Cc3ccccc3)ccc2N1C(=O)C1CC1 (stereo not given) | i | i | i | i | i | nt | nt | nt | nt | nt | nt
CC(C)(C)n1ncc2c(=O)n(CC(=O)NCCc3ccccc3)cnc21 | nt | i | i | i | i | nt | nt | nt | nt | nt | nt
CN(C)CCCn1c(NC(=O)C2CCCCC2)nc2ccccc21 | i | i | i | i | i | nt | nt | nt | nt | nt | nt
O=C(CC1C(=O)NCCN1C(=O)Nc1ccc(C(F)(F)F)cc1)Nc1ccc(F)cc1 (stereo not given) | i | i | -5.05 | i | i | -106.0% | i | -18.0% | 45.0% | i | i
COCCCN1C(=O)c2ccc(C(=O)NCc3ccccn3)cc2C1=O | i | i | i | i | i | nt | nt | nt | nt | nt | nt
Cc1cccc(NC(=O)CNC(=O)c2ccc(-n3cncn3)c([N+](=O)[O-])c2)c1C | i | i | i | i | i | nt | nt | nt | nt | nt | nt
N/C(=N\OC(=O)c1ccco1)c1cccc(Br)c1 | i | i | i | i | i | nt | nt | nt | nt | nt | nt
COc1ccc(C2c3ccc4ccccc4c3Oc3ncn(CCN(C)C)c(=N)c32)cc1 (stereo not given) | i | i | -5.4 | i | i | 115% | i | 10% | 69% | i | nt
CCN(CC)CCN(C(=O)C1=COCCO1)c1nc2cc3c(cc2s1)OCO3 | i | i | -6.8 | i | i | nt | nt | nt | nt | i | i | TRPC4 spec 2=52%;TRPC4 spec=-22%;HEK293 MPD ctr 2-1=i;HEK293 MPD ctr-1=-184%
COc1ccc(C(CCNCc2ccc(N(C)C)cc2)C(C)C)cc1 (stereo not given) | i | i | -5.17 | i | i | 237.0% | i | 44.5% | 56.0% | 46.5% | nt
Nc1nc(N2CCN(C/C=C/c3ccccc3)CC2)nc2ccccc12 | i | i | -6.69 | i | i | nt | nt | nt | nt | 88.1% | i | TRPC4 spec 2=18.0%;TRPC4 spec=-21.2%;HEK293 MPD ctr 2-1=i;HEK293 MPD ctr-1=i
Cc1ccc(C[n+]2cc(-c3ccc(Cl)cc3)n3c2CCC3)cc1 | -7 | i | -5.6 | i | i | -96% | i | -18% | 30% | i | i
O=C(NC1CCCCC1)c1ccc(CS(=O)(=O)c2ccc(Cl)cc2)o1 | i | i | i | i | i | nt | nt | nt | nt | nt | nt
Cc1ccc(S(=O)(=O)/N=C2/NC(=O)/C(=C/c3cc([N+](=O)[O-])ccc3O)S2)cc1 | i | i | i | i | 62 | 390% | i | 66% | i | i | 280%
O=C(CC1Nc2cccc3cccc(c23)NC1=O)Nc1ccc(F)cc1 (stereo not given) | i | i | -5.03 | i | i | i | i | -11.0% | 40.0% | i | i
CN(C)CCCNc1nc2sc3c(c2c(=O)n1CCc1ccccc1)CCCCC3 | i | i | -7 | i | i | nt | nt | nt | nt | i | i | TRPC4 spec 2=74%;TRPC4 spec=-11%;HEK293 MPD ctr 2-1=i;HEK293 MPD ctr-1=i
CCN(CC)CCN(C(=O)c1ccc([N+](=O)[O-])cc1)c1nc2c(OC)cccc2s1 | i | i | -6.3 | i | i | i | i | -12% | 36% | i | i
CCCCOC(=O)C1=C(C)NC(=O)NC1c1ccccc1 (stereo not given) | i | i | i | i | i | nt | nt | nt | nt | nt | nt
CCOC(=O)c1cnc2ccc(C)cc2c1NCCO | i | i | -8.2 | i | i | nt | nt | nt | nt | i | i | TRPC4 spec 2=i;TRPC4 spec=-12%;HEK293 MPD ctr 2-1=6.5%;HEK293 MPD ctr-1=-279%
SMILES | TRPC4 block | TRPC4 PAM | TRPC6 inhibitor | TRPC4 agonist | TRPC6 act | HEK293 MPD ctr-2 | HEK293 MPD ctr 2-2 | TRPC4/MOR mod | TRPC4/MOR inh 2 | TRPC6 inh conf | TRPC6 act conf | others
CC(=O)[C@@]1(O)C(C)CC2C3C=C(C)C4=Cc5c(cnn5-c5ccccc5)C[C@]4(C)C3C(O)C[C@@]21C (stereo not given in full) | i | i | -6.4 | i | i | i | i | i | i | i | nt
CCC(C)(C)n1nnnc1C(c1ccc(C)cc1)N1CCN(C(=O)c2ccco2)CC1 (stereo not given) | i | i | i | i | i | nt | nt | nt | nt | nt | nt
CCOC(=O)c1c(NC(=O)CSc2nnc(C)s2)sc2c1CCN(C)C2 | i | i | -5.81 | i | i | -65.0% | i | -15.5% | i | i | i
CCn1c2c(c(=N)c3c1CCC3)CCC2 | i | i | -7 | i | i | -234% | i | -39% | 40% | 36% | i
CCS(=O)(=O)c1cc([N+](=O)[O-])c(Sc2ccccc2NC(C)=O)s1 | i | i | i | i | i | nt | nt | nt | nt | nt | nt
COc1ccccc1Nc1nnc(SCC(=O)N2CCCC2=O)s1 | i | i | -5.1 | i | i | i | i | i | i | i | i
CCOCCc1nn2c(=O)cc(CSCC(=O)Nc3ccccc3)nc2s1 | i | i | i | i | i | nt | nt | nt | nt | nt | nt
COc1ccc(C)cc1N=Nc1ccc(O)c2ncccc12 | i | i | -5.07 | i | i | -135.0% | i | -33.5% | 73.0% | i | i
Cc1cc(Br)ccc1NC(=S)N1CCOCC1 | i | i | i | i | i | nt | nt | nt | nt | nt | nt
